# Results: ChEMBL document CHEMBL4689842, “EUbOPEN Chemogenomics Library wave 1” (2021)
# System: U2OS
# Assay: Multiplex assay against U2OS
# Type: toxicity, cell-based
# Conditions: human
# Summary of the method: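 Compound was added to live cells that had been stained at seeding with Hoechst33342, BioTracker Green Microtubule Cytoskeleton Dye, MitoTracker Red and Annexin V Alexa Fluor 680, and imaging followed on a CQ1 microscope at 37°C and 5% CO2. CellPathfinder machine-learning gating divided cells into Hoechst high-intensity objects or normal cells, normal cells into healthy, pyknosed or fragmented nuclei, and pyknosed cells into mitotic or apoptotic. Tubulin, mitochondrial-mass and membrane-permeability phenotypes are per cents of healthy-nucleus cells.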
# [1] = 12 h, 1 µM, compound concentration 1 uM, replicate 1
# [2] = 12 h, 1 µM, compound concentration 1 uM, replicate 2
# [3] = 12 h, 10 µM, compound concentration 10 uM, replicate 1
# [4] = 12 h, 10 µM, compound concentration 10 uM, replicate 2
# [5] = 24 h, 1 µM, compound concentration 1 uM, replicate 1
# [6] = 24 h, 1 µM, compound concentration 1 uM, replicate 2
# [7] = 24 h, 10 µM, compound concentration 10 uM, replicate 1
# [8] = 24 h, 10 µM, compound concentration 10 uM, replicate 2
# [9] = 48 h, 1 µM, compound concentration 1 uM, replicate 1
# [10] = 48 h, 1 µM, compound concentration 1 uM, replicate 2
# [11] = 48 h, 10 µM, compound concentration 10 uM, replicate 1
# [12] = 48 h, 10 µM, compound concentration 10 uM, replicate 2
compound,measurement,setting,value
S=C(NCCCc1c[nH]cn1)NCCCN(Cc1ccc(Cl)c(Cl)c1)c1ccc(Br)cn1,Population Apoptotic (%),[1],56%
same,Population Fragmented Nuclei (%),[1],9%
same,Population Healthy Nuclei (%),[1],76%
same,Population Hoechst High Intensity Objects (%),[1],9%
same,Population Membrane Permeable-Phenotype (%),[1],7%
same,Population Mitochondria Different-Phenotype (%),[1],31%
same,Population Mitotic Cells (%),[1],43%
same,Population Normal (%),[1],90%
same,Population Pyknosed Nuclei (%),[1],13%
same,Population Tubulin-Different-Phenotype (%),[1],32%
same,Total Cell Count,[1],193
same,Population Apoptotic (%),[2],0%
same,Population Fragmented Nuclei (%),[2],17%
same,Population Healthy Nuclei (%),[2],82%
same,Population Hoechst High Intensity Objects (%),[2],15%
same,Population Membrane Permeable-Phenotype (%),[2],8%
same,Population Mitochondria Different-Phenotype (%),[2],8%
same,Population Mitotic Cells (%),[2],0%
same,Population Normal (%),[2],84%
same,Population Pyknosed Nuclei (%),[2],0%
same,Population Tubulin-Different-Phenotype (%),[2],4%
same,Total Cell Count,[2],79
same,Population Apoptotic (%),[3],88%
same,Population Fragmented Nuclei (%),[3],47%
same,Population Healthy Nuclei (%),[3],4%
same,Population Hoechst High Intensity Objects (%),[3],15%
same,Population Mitotic Cells (%),[3],11%
same,Population Normal (%),[3],84%
same,Population Pyknosed Nuclei (%),[3],48%
same,Total Cell Count,[3],133
same,Population Apoptotic (%),[4],93%
same,Population Fragmented Nuclei (%),[4],25%
same,Population Healthy Nuclei (%),[4],2%
same,Population Hoechst High Intensity Objects (%),[4],11%
same,Population Membrane Permeable-Phenotype (%),[4],100%
same,Population Mitochondria Different-Phenotype (%),[4],100%
same,Population Mitotic Cells (%),[4],6%
same,Population Normal (%),[4],88%
same,Population Pyknosed Nuclei (%),[4],72%
same,Population Tubulin-Different-Phenotype (%),[4],100%
same,Total Cell Count,[4],33
same,Population Apoptotic (%),[5],66%
same,Population Fragmented Nuclei (%),[5],10%
same,Population Healthy Nuclei (%),[5],76%
same,Population Hoechst High Intensity Objects (%),[5],6%
same,Population Membrane Permeable-Phenotype (%),[5],6%
same,Population Mitochondria Different-Phenotype (%),[5],10%
same,Population Mitotic Cells (%),[5],33%
same,Population Normal (%),[5],93%
same,Population Pyknosed Nuclei (%),[5],12%
same,Population Tubulin-Different-Phenotype (%),[5],14%
same,Total Cell Count,[5],199
same,Population Apoptotic (%),[6],0%
same,Population Fragmented Nuclei (%),[6],19%
same,Population Healthy Nuclei (%),[6],80%
same,Population Hoechst High Intensity Objects (%),[6],8%
same,Population Membrane Permeable-Phenotype (%),[6],16%
same,Population Mitochondria Different-Phenotype (%),[6],8%
same,Population Mitotic Cells (%),[6],0%
same,Population Normal (%),[6],91%
same,Population Pyknosed Nuclei (%),[6],0%
same,Population Tubulin-Different-Phenotype (%),[6],20%
same,Total Cell Count,[6],79
same,Population Apoptotic (%),[7],97%
same,Population Fragmented Nuclei (%),[7],44%
same,Population Healthy Nuclei (%),[7],5%
same,Population Hoechst High Intensity Objects (%),[7],21%
same,Population Membrane Permeable-Phenotype (%),[7],100%
same,Population Mitochondria Different-Phenotype (%),[7],100%
same,Population Mitotic Cells (%),[7],2%
same,Population Normal (%),[7],78%
same,Population Pyknosed Nuclei (%),[7],49%
same,Population Tubulin-Different-Phenotype (%),[7],100%
same,Total Cell Count,[7],149
same,Population Apoptotic (%),[8],100%
same,Population Fragmented Nuclei (%),[8],12%
same,Population Healthy Nuclei (%),[8],24%
same,Population Hoechst High Intensity Objects (%),[8],25%
same,Population Membrane Permeable-Phenotype (%),[8],94%
same,Population Mitochondria Different-Phenotype (%),[8],88%
same,Population Mitotic Cells (%),[8],0%
same,Population Normal (%),[8],74%
same,Population Pyknosed Nuclei (%),[8],62%
same,Population Tubulin-Different-Phenotype (%),[8],88%
same,Total Cell Count,[8],34
same,Population Apoptotic (%),[9],28%
same,Population Fragmented Nuclei (%),[9],10%
same,Population Healthy Nuclei (%),[9],58%
same,Population Hoechst High Intensity Objects (%),[9],8%
same,Population Membrane Permeable-Phenotype (%),[9],6%
same,Population Mitochondria Different-Phenotype (%),[9],11%
same,Population Mitotic Cells (%),[9],72%
same,Population Normal (%),[9],91%
same,Population Pyknosed Nuclei (%),[9],30%
same,Population Tubulin-Different-Phenotype (%),[9],10%
same,Total Cell Count,[9],211
same,Population Apoptotic (%),[10],22%
same,Population Fragmented Nuclei (%),[10],21%
same,Population Healthy Nuclei (%),[10],54%
same,Population Hoechst High Intensity Objects (%),[10],13%
same,Population Membrane Permeable-Phenotype (%),[10],5%
same,Population Mitochondria Different-Phenotype (%),[10],10%
same,Population Mitotic Cells (%),[10],77%
same,Population Normal (%),[10],86%
same,Population Pyknosed Nuclei (%),[10],24%
same,Population Tubulin-Different-Phenotype (%),[10],15%
same,Total Cell Count,[10],76
same,Population Apoptotic (%),[11],92%
same,Population Fragmented Nuclei (%),[11],50%
same,Population Healthy Nuclei (%),[11],2%
same,Population Hoechst High Intensity Objects (%),[11],22%
same,Population Membrane Permeable-Phenotype (%),[11],50%
same,Population Mitochondria Different-Phenotype (%),[11],100%
same,Population Mitotic Cells (%),[11],7%
same,Population Normal (%),[11],77%
same,Population Pyknosed Nuclei (%),[11],46%
same,Population Tubulin-Different-Phenotype (%),[11],100%
same,Total Cell Count,[11],177
same,Population Apoptotic (%),[12],100%
same,Population Fragmented Nuclei (%),[12],31%
same,Population Healthy Nuclei (%),[12],41%
same,Population Hoechst High Intensity Objects (%),[12],30%
same,Population Membrane Permeable-Phenotype (%),[12],92%
same,Population Mitochondria Different-Phenotype (%),[12],89%
same,Population Mitotic Cells (%),[12],0%
same,Population Normal (%),[12],69%
same,Population Pyknosed Nuclei (%),[12],26%
same,Population Tubulin-Different-Phenotype (%),[12],92%
same,Total Cell Count,[12],43
Cl.Oc1ccc2c3c1O[C@H]1c4[nH]c5c(c4C[C@@]4(O)[C@@H](C2)N(CC2CC2)CC[C@]314)C[C@@]1(O)[C@H]2Cc3ccc(O)c4c3[C@@]1(CCN2CC1CC1)[C@H]5O4,Population Apoptotic (%),[1],38%
same,Population Fragmented Nuclei (%),[1],9%
same,Population Healthy Nuclei (%),[1],79%
same,Population Hoechst High Intensity Objects (%),[1],6%
same,Population Membrane Permeable-Phenotype (%),[1],9%
same,Population Mitochondria Different-Phenotype (%),[1],15%
same,Population Mitotic Cells (%),[1],61%
same,Population Normal (%),[1],93%
same,Population Tubulin-Different-Phenotype (%),[1],14%
same,Total Cell Count,[1],105
same,Population Apoptotic (%),[2],42%
same,Population Fragmented Nuclei (%),[2],3%
same,Population Healthy Nuclei (%),[2],86%
same,Population Hoechst High Intensity Objects (%),[2],9%
same,Population Membrane Permeable-Phenotype (%),[2],10%
same,Population Mitochondria Different-Phenotype (%),[2],19%
same,Population Mitotic Cells (%),[2],57%
same,Population Normal (%),[2],90%
same,Population Pyknosed Nuclei (%),[2],10%
same,Population Tubulin-Different-Phenotype (%),[2],17%
same,Total Cell Count,[2],97
same,Population Apoptotic (%),[3],57%
same,Population Fragmented Nuclei (%),[3],14%
same,Population Healthy Nuclei (%),[3],73%
same,Population Hoechst High Intensity Objects (%),[3],6%
same,Population Membrane Permeable-Phenotype (%),[3],6%
same,Population Mitochondria Different-Phenotype (%),[3],10%
same,Population Mitotic Cells (%),[3],42%
same,Population Normal (%),[3],93%
same,Population Pyknosed Nuclei (%),[3],12%
same,Population Tubulin-Different-Phenotype (%),[3],3%
same,Total Cell Count,[3],183
same,Population Apoptotic (%),[4],93%
same,Population Fragmented Nuclei (%),[4],12%
same,Population Healthy Nuclei (%),[4],48%
same,Population Hoechst High Intensity Objects (%),[4],7%
same,Population Membrane Permeable-Phenotype (%),[4],52%
same,Population Mitochondria Different-Phenotype (%),[4],26%
same,Population Mitotic Cells (%),[4],6%
same,Population Normal (%),[4],92%
same,Population Pyknosed Nuclei (%),[4],38%
same,Population Tubulin-Different-Phenotype (%),[4],89%
same,Total Cell Count,[4],73
same,Population Apoptotic (%),[5],30%
same,Population Fragmented Nuclei (%),[5],7%
same,Population Healthy Nuclei (%),[5],80%
same,Population Hoechst High Intensity Objects (%),[5],3%
same,Population Membrane Permeable-Phenotype (%),[5],6%
same,Population Mitochondria Different-Phenotype (%),[5],12%
same,Population Mitotic Cells (%),[5],69%
same,Population Normal (%),[5],96%
same,Population Pyknosed Nuclei (%),[5],11%
same,Population Tubulin-Different-Phenotype (%),[5],9%
same,Total Cell Count,[5],113
same,Population Apoptotic (%),[6],25%
same,Population Fragmented Nuclei (%),[6],3%
same,Population Healthy Nuclei (%),[6],91%
same,Population Hoechst High Intensity Objects (%),[6],4%
same,Population Membrane Permeable-Phenotype (%),[6],10%
same,Population Mitochondria Different-Phenotype (%),[6],13%
same,Population Mitotic Cells (%),[6],75%
same,Population Normal (%),[6],95%
same,Population Pyknosed Nuclei (%),[6],4%
same,Population Tubulin-Different-Phenotype (%),[6],18%
same,Total Cell Count,[6],94
same,Population Apoptotic (%),[7],55%
same,Population Fragmented Nuclei (%),[7],9%
same,Population Healthy Nuclei (%),[7],80%
same,Population Hoechst High Intensity Objects (%),[7],3%
same,Population Membrane Permeable-Phenotype (%),[7],3%
same,Population Mitochondria Different-Phenotype (%),[7],8%
same,Population Mitotic Cells (%),[7],45%
same,Population Normal (%),[7],96%
same,Population Pyknosed Nuclei (%),[7],10%
same,Population Tubulin-Different-Phenotype (%),[7],5%
same,Total Cell Count,[7],231
same,Population Apoptotic (%),[8],76%
same,Population Fragmented Nuclei (%),[8],13%
same,Population Healthy Nuclei (%),[8],58%
same,Population Hoechst High Intensity Objects (%),[8],13%
same,Population Membrane Permeable-Phenotype (%),[8],48%
same,Population Mitochondria Different-Phenotype (%),[8],33%
same,Population Mitotic Cells (%),[8],23%
same,Population Normal (%),[8],86%
same,Population Pyknosed Nuclei (%),[8],28%
same,Population Tubulin-Different-Phenotype (%),[8],77%
same,Total Cell Count,[8],91
same,Population Apoptotic (%),[9],22%
same,Population Fragmented Nuclei (%),[9],4%
same,Population Hoechst High Intensity Objects (%),[9],3%
same,Population Membrane Permeable-Phenotype (%),[9],2%
same,Population Mitochondria Different-Phenotype (%),[9],11%
same,Population Mitotic Cells (%),[9],77%
same,Population Normal (%),[9],96%
same,Population Pyknosed Nuclei (%),[9],8%
same,Population Tubulin-Different-Phenotype (%),[9],11%
same,Total Cell Count,[9],107
same,Population Apoptotic (%),[10],14%
same,Population Fragmented Nuclei (%),[10],6%
same,Population Healthy Nuclei (%),[10],87%
same,Population Hoechst High Intensity Objects (%),[10],4%
same,Population Membrane Permeable-Phenotype (%),[10],9%
same,Population Mitochondria Different-Phenotype (%),[10],16%
same,Population Mitotic Cells (%),[10],85%
same,Population Normal (%),[10],95%
same,Population Pyknosed Nuclei (%),[10],5%
same,Population Tubulin-Different-Phenotype (%),[10],14%
same,Total Cell Count,[10],96
same,Population Apoptotic (%),[11],47%
same,Population Fragmented Nuclei (%),[11],4%
same,Population Healthy Nuclei (%),[11],89%
same,Population Hoechst High Intensity Objects (%),[11],3%
same,Population Membrane Permeable-Phenotype (%),[11],1%
same,Population Mitochondria Different-Phenotype (%),[11],9%
same,Population Mitotic Cells (%),[11],52%
same,Population Normal (%),[11],96%
same,Population Pyknosed Nuclei (%),[11],6%
same,Population Tubulin-Different-Phenotype (%),[11],4%
same,Total Cell Count,[11],365
same,Population Apoptotic (%),[12],60%
same,Population Fragmented Nuclei (%),[12],11%
same,Population Healthy Nuclei (%),[12],73%
same,Population Hoechst High Intensity Objects (%),[12],8%
same,Population Membrane Permeable-Phenotype (%),[12],30%
same,Population Mitochondria Different-Phenotype (%),[12],34%
same,Population Mitotic Cells (%),[12],40%
same,Population Normal (%),[12],91%
same,Population Pyknosed Nuclei (%),[12],15%
same,Population Tubulin-Different-Phenotype (%),[12],84%
same,Total Cell Count,[12],129
